Series [1] has as its target NACHT, LRR and PYD domains-containing protein 3 (Mus musculus) (UniProt Q8R4B8). Put plainly: Inhibition of NLRP3 inflammasome activation in LPS-treated mouse BMDM cells assessed as Bz-ATP-stimulated IL-1beta level at 1 uM incubated for 30 mins followed by Bz-ATP stimulation for 30 mins by ELISA method. It counts as cell-based. Particulars: time 60.0 min. In outline: (§1)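 Mouse BMDMs, C57BL/6 bone marrow cells differentiated 7 days with M-CSF 10 ng/mL, seeded 5 × 10^5/well. Primed with LPS 1 µg/mL for 2 h, then compound 1 µM in serum-free medium for 30 min, then Bz-ATP 100 µM for 30 min. Supernatant IL-1β by ELISA in pg/mL and as percent inhibition. Mean ± SEM of three independent experiments in triplicate.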

Series [2] shares this target. Description: Inhibition of NLRP3 inflammasome activation in LPS-treated mouse BMDM cells assessed as inhibition of Bz-ATP-stimulated IL-1beta release at 1 uM incubated for 30 mins followed by Bz-ATP stimulation for 30 mins by ELISA method relative to control. The class given is cell-based. Particulars: time 60.0 min. An outline of the steps: as §1
(In an ELISA, binding on a coated surface is turned into a signal by an enzyme label.)

For series [3] the target is unchanged. Put plainly: Inhibition of NLRP3 inflammasome activation in LPS-treated mouse BMDM cells assessed as inhibition of Bz-ATP-stimulated IL-1beta release at 1 uM incubated for 30 mins followed by Bz-ATP stimulation for 30 mins by ELISA method. It counts as cell-based. Particulars: time 60.0 min. An outline of the steps:
as §1

A short description of series [4]: Metabolic stability in human liver microsomes assessed as half life measured per mg protein at 1 uM measured upto 60 mins by LC-MS/MS analysis. It counts as ADME, Microsome. An outline of the steps: (§2)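 Pooled human or CD-1 male mouse liver microsomes at 0.5 mg/mL with test compound 1 µM in 50 mM phosphate pH 7.4 and 3 mM MgCl2, preincubated 10 min at 37 °C. Percent parent remaining vs 0 min measured by LC-MS/MS. Cli = k/microsomal conc. × 1000; mean ± SD, n = 2.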
A general note: Microsomes from liver hold many membrane-bound enzymes, among them those of drug oxidation.

Series [5] is described as follows: Metabolic stability in mouse liver microsomes assessed as half life measured per mg protein at 1 uM measured upto 60 mins by LC-MS/MS analysis. The class given is ADME, Microsome. In outline: as §2
Series [6] in a line: Metabolic stability in human liver microsomes assessed as intrinsic clearance measured per mg protein at 1 uM measured upto 60 mins by LC-MS/MS analysis. It counts as ADME, Microsome. Particulars: read-out: CLH. In outline: as §2
Series [7] is described as follows: Metabolic stability in mouse liver microsomes assessed as intrinsic clearance measured per mg protein at 1 uM measured upto 60 mins by LC-MS/MS analysis. It counts as ADME, Microsome. Particulars: read-out: CLH. In outline: as §2

The source made the active and inactive calls. The calls are words filed in the database; no cut-off is given here.

As a reminder, the inhibition is the change of the read-out against control, counted positive when it falls. In general, half-life refers to the time in which the quantity being followed falls by half.

Sequence of NACHT, LRR and PYD domains-containing protein 3 (Mus musculus) (Q8R4B8 whole entry, the tested form may be a part): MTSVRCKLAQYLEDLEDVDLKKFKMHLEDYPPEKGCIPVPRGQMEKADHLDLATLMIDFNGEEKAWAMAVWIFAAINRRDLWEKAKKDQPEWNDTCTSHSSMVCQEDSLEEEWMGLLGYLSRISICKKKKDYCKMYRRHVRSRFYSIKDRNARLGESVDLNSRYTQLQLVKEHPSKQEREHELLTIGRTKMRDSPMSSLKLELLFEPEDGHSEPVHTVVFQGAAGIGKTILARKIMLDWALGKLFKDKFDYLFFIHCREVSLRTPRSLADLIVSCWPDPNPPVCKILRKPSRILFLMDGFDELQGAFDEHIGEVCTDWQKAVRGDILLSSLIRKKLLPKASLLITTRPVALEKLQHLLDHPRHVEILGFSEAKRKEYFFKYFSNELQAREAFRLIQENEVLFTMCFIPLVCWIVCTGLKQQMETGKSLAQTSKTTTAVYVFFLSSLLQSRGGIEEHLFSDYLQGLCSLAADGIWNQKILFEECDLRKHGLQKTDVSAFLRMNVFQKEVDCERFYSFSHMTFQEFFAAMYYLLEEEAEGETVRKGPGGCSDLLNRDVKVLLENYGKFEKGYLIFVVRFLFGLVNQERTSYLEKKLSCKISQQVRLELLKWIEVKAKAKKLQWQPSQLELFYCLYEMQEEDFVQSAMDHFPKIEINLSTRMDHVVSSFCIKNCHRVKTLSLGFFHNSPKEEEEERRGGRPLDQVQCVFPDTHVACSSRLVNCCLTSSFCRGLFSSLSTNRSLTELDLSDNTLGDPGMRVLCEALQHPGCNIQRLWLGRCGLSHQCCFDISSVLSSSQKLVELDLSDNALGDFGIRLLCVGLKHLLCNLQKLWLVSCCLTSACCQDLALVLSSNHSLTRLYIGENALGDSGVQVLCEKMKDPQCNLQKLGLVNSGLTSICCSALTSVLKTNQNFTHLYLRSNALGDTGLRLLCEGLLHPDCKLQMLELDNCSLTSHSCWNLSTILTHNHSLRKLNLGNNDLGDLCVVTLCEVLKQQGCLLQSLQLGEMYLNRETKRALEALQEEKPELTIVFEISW

Take `O=C(Nc1c2c(cc3c1CCC3)CCC2)[C@@H]1CCCN1S(=O)(=O)c1ccc([N+](=O)[O-])cc1`: in series [1], the Activity worked out at 210 pg/mL. Besides, the inhibition in series [2] was 25.7%. With `Nc1ccc(S(=O)(=O)N2CCCC[C@H]2C(=O)Nc2c3c(cc4c2CCC4)CCC3)cc1`, the Activity in series [1] came out at 211 pg/mL. In series [2], the inhibition turned out to be 25.4%. In the same order, the values of `Nc1ccc(S(=O)(=O)N[C@@H](Cc2ccccc2)C(=O)Nc2c3c(cc4c2CCC4)CCC3)cc1` are 175 pg/mL and 38%.

Turning to `Nc1ccc(S(=O)(=O)N2CCC[C@H]2C(=O)Nc2c3c(cc4c2CCC4)CCC3)cc1`, the Activity in series [1] is 165 pg/mL. For the same compound, in series [2], the inhibition came to 41.6%. As to `CC(C)[C@@H](NS(=O)(=O)c1ccc(N)cc1)C(=O)Nc1c2c(cc3c1CCC3)CCC2`, the inhibition in series [2] stood at 25.1%. Turning to `O=C(Nc1c2c(cc3c1CCC3)CCC2)[C@@H](Cc1ccccc1)NS(=O)(=O)c1ccc([N+](=O)[O-])cc1`, the Activity in series [1] stood at 143 pg/mL. Besides, the inhibition in series [2] is 49.5%. As to `C[C@H](NS(=O)(=O)c1ccc([N+](=O)[O-])cc1)C(=O)Nc1c2c(cc3c1CCC3)CCC2`, in series [1], the Activity came out at 349 pg/mL. The inhibition result in series [3] is “inactive”. As to `O=C(Nc1c2c(cc3c1CCC3)CCC2)[C@H](Cc1ccccc1)NS(=O)(=O)c1ccc([N+](=O)[O-])cc1`, the Activity in series [1] was found to be 227 pg/mL. In addition, in series [2], the inhibition came to 19.8%. For `NCCCC[C@H](NS(=O)(=O)c1ccc([N+](=O)[O-])cc1)C(=O)Nc1c2c(cc3c1CCC3)CCC2`, in that order: 149 pg/mL and 47.5%. With `CC(C)C[C@H](NS(=O)(=O)c1ccc([N+](=O)[O-])cc1)C(=O)Nc1c2c(cc3c1CCC3)CCC2`, in series [1], the Activity was 131 pg/mL. For the same compound, in series [2], the inhibition was found to be 53.9%. For `NCCCC[C@H](NS(=O)(=O)c1ccc(N)cc1)C(=O)Nc1c2c(cc3c1CCC3)CCC2`, in that order: 203 pg/mL and 28.4%. In the same order, the values of `Nc1ccc(S(=O)(=O)N[C@H](Cc2ccccc2)C(=O)Nc2c3c(cc4c2CCC4)CCC3)cc1` are 152 pg/mL and 46.4%. `O=C(CNS(=O)(=O)c1ccc([N+](=O)[O-])cc1)Nc1c2c(cc3c1CCC3)CCC2`: in series [1], the Activity was 344 pg/mL. In series [3], the inhibition entry was “inactive”. With `O=C(CCNS(=O)(=O)c1ccc([N+](=O)[O-])cc1)Nc1c2c(cc3c1CCC3)CCC2`, the Activity in series [1] is 180 pg/mL. The inhibition in series [2] was 36.5%.

Consider `CC(C)NCC(O)COc1cccc2ccccc12` (stereo not given) [PROPRANOLOL], for which the half-life at 1 µM in series [4] turned out to be 47 min; in series [5], 7.3 min. As to `O=C(Nc1c2c(cc3c1CCC3)CCC2)[C@H](CNS(=O)(=O)c1ccc([N+](=O)[O-])cc1)c1ccccc1`, the Activity in series [1] came out at 156 pg/mL. For the same compound, the inhibition in series [2] is 44.8%. In the same order, the values of `Nc1ccc(S(=O)(=O)N[C@H](C(=O)Nc2c3c(cc4c2CCC4)CCC3)c2ccccc2)cc1` are 237 pg/mL and 16.1%.

Turning to `O=C(Nc1c2c(cc3c1CCC3)CCC2)[C@@H]1CCCCN1S(=O)(=O)c1ccc([N+](=O)[O-])cc1`, in series [1], the Activity came out at 135 pg/mL. The inhibition in series [2] is 52.4%. In the same order, the values of `CC(C)C[C@H](NS(=O)(=O)c1ccc(N)cc1)C(=O)Nc1c2c(cc3c1CCC3)CCC2` are 194 pg/mL and 31.5%. Take `O=C(Nc1c2c(cc3c1CCC3)CCC2)[C@H](Cc1ccc(O)cc1)NS(=O)(=O)c1ccc([N+](=O)[O-])cc1`: the inhibition in series [2] came out at 34.7%. With `CCOc1ccc2ccc(=O)oc2c1`, the half-life at 1 µM in series [4] came to 8.3 min; in series [5], 3.3 min. For the same compound, the microsomal CLint at 1 µM in series [6] was determined as 168 µL/min/mg; in series [7], 422 µL/min/mg. As for `CC(C)[C@H](NS(=O)(=O)c1ccc(N)cc1)C(=O)Nc1c2c(cc3c1CCC3)CCC2`, the inhibition in series [2] is 50.2%. Turning to `Nc1ccc(S(=O)(=O)NCC(=O)Nc2c3c(cc4c2CCC4)CCC3)cc1`, the Activity in series [1] turned out to be 348 pg/mL. Further, the inhibition result in series [3] is “inactive”. Take `Nc1ccc(S(=O)(=O)NCCC(=O)Nc2c3c(cc4c2CCC4)CCC3)cc1`: in series [1], the Activity amounted to 220 pg/mL. For the same compound, the inhibition in series [2] worked out at 22.3%.

For the compound `O=C(Nc1c2c(cc3c1CCC3)CCC2)[C@@H]1Cc2ccccc2CN1S(=O)(=O)c1ccc([N+](=O)[O-])cc1`, the Activity in series [1] turned out to be 131 pg/mL. The inhibition in series [2] was 53.7%. `C[C@H](NS(=O)(=O)c1ccc(N)cc1)C(=O)Nc1c2c(cc3c1CCC3)CCC2`: in series [2], the inhibition amounted to 17.3%.

The record behind these values is ChEMBL document CHEMBL5380838, “Novel Aryl Sulfonamide Derivatives as NLRP3 Inflammasome Inhibitors for the Potential Treatment of Cancer” (J Med Chem, 2023).
